Test results as given in ChEMBL document CHEMBL1150169, “Fatty acid synthase inhibitors from plants: isolation, structure elucidation, and SAR studies” (J Nat Prod, 2002).
In brackets after ≈: the same amount, converted by molar mass.

Experiments:
Candida albicans = assay: Antifungal activity against Candida albicans ATCC 90028; assay type: functional, organism-based
[1] = Inhibition of Saccharomyces cerevisiae fatty acid synthase
How it was run: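 Yeast FAS semipurified by 50% ammonium sulfate precipitation of lysate (pH 6.6 phosphate, EDTA, DTT, protease inhibitors), dialyzed, and diluted to 250 mOD/min/mL. Samples preincubated with enzyme 30 min at room temperature, then mixed 1:1 with mix of 1 mM malonyl CoA and NADPH, 40 µM acetyl CoA, and 2 mM DTT. A340 read kinetically; rate over initial 2 min. IC50 from dose-response curves.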

Cryptococcus neoformans = assay: Antifungal activity against Cryptococcus neoformans ATCC 90113; assay type: functional, organism-based

| SMILES | IC50 (Candida albicans) [µg/mL] | IC50 [1] [µg/mL] | IC50 (Cryptococcus neoformans) [µg/mL] |
| --- | --- | --- | --- |
| COc1cc(O)c2c(=O)cc(-c3ccc(O)cc3)oc2c1-c1cc(-c2cc(=O)c3c(O)cc(O)cc3o2)ccc1O [SOTETSUFLAVONE] | > 50 | 25 (≈ 45.2 µM) | > 50 |
| CC1(C)CC[C@]2(C(=O)O)CC[C@]3(C)C(=CC[C@@H]4[C@@]5(C)C[C@@H](O)[C@H](O)[C@@](C)(CO)[C@@H]5[C@H](O)C[C@]43C)[C@@H]2C1 [TERMINOLIC ACID] | > 50 | > 50 | > 50 |
| C[C@H]1[C@H](C)CC[C@]2(C(=O)O)CC[C@]3(C)C(=CC[C@@H]4[C@@]5(C)CC[C@H](O)C(C)(C)[C@@H]5CC[C@]43C)[C@H]12 [URSOLIC ACID] | > 50 | 38 (≈ 83.2 µM) | > 50 |
